Results: article PMC10335114 (RSC Advances, 2023)

What was measured:
Assay type in all cases: biochemical
h-NTPDase2 = biological target: T1, h-NTPDase2 (Homo sapiens, UniProt Q9Y5L3); assay: h-NTPDase2 enzyme inhibition, malachite green assay; conditions: for h-NTPDase2 IC50 ± SEM: triplicate, determined for compounds with over 50% inhibition at 100 μM; for inhibition at 100 µM: read-out: h-NTPDase2 % inhibition ± S.D
T1 sequence (Q9Y5L3 1-495): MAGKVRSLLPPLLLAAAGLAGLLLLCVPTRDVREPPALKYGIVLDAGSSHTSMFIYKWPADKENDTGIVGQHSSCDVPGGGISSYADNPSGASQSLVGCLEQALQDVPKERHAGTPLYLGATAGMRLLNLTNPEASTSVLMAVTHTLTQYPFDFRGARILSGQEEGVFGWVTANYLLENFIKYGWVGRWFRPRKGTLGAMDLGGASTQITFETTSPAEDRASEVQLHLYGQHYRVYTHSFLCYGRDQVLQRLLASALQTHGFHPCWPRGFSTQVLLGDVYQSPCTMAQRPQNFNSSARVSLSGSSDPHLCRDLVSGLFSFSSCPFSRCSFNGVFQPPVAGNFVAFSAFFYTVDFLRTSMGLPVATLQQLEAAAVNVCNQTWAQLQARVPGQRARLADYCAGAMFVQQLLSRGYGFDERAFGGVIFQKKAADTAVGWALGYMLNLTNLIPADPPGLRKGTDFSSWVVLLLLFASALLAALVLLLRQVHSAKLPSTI
How it was run: (§1)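 Malachite green assay in 50 mM Tris-HCl, 5 mM CaCl2, pH 7.4. Test compound at 100 μM, in triplicate, incubated 10 min with enzyme: h-NTPDase1 12 ng, h-NTPDase2 37 ng, h-NTPDase3 43 ng, h-NTPDase8 63 ng. Plate read at 630 nm, then substrate (100 μM) added and incubated 15 min at 37 °C. Malachite green reagent added and reading taken up to 6 min.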

h-NTPDase3 = biological target: T2, h-NTPDase3 (Homo sapiens, UniProt O75355); assay: h-NTPDase3 enzyme inhibition, malachite green assay
T2 sequence (O75355 1-529): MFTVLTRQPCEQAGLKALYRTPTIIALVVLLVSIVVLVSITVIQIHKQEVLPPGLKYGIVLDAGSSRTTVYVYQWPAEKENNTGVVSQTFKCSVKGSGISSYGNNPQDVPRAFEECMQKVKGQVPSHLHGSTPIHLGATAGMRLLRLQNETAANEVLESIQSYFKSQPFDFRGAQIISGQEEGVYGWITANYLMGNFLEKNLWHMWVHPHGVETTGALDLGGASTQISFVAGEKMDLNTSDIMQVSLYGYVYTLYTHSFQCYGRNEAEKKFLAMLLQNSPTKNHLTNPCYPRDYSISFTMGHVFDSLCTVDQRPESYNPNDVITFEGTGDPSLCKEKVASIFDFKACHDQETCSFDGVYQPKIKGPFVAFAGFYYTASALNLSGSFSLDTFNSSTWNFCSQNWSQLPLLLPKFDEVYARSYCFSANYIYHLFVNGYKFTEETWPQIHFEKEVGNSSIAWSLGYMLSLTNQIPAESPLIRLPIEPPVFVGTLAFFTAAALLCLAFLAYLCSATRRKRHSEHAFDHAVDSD
How it was run: as §1

h-NTPDase1 = biological target: T3, h-NTPDase1 (Homo sapiens, UniProt P49961); assay: h-NTPDase1 enzyme inhibition, malachite green assay; conditions: for inhibition at 100 µM: read-out: h-NTPDase1 % inhibition ± S.D
T3 sequence (P49961 1-510): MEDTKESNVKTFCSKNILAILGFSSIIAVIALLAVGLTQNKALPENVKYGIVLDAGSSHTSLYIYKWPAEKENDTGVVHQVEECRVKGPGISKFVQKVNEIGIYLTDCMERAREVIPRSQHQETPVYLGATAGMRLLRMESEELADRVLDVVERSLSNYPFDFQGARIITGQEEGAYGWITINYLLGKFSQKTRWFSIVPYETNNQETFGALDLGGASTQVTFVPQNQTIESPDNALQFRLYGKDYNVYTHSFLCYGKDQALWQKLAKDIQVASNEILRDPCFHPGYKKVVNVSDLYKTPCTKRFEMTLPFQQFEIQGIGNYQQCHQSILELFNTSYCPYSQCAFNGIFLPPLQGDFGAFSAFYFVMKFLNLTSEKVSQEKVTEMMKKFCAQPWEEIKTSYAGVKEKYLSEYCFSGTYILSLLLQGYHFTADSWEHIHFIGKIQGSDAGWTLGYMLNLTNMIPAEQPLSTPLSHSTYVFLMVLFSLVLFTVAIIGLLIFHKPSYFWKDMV
How it was run: as §1

h-NTPDase8 = biological target: T4, h-NTPDase8 (Homo sapiens, UniProt Q5MY95); assay: h-NTPDase8 enzyme inhibition, malachite green assay; conditions: for inhibition at 100 µM: read-out: h-NTPDase8 % inhibition ± S.D
T4 sequence (Q5MY95 1-495): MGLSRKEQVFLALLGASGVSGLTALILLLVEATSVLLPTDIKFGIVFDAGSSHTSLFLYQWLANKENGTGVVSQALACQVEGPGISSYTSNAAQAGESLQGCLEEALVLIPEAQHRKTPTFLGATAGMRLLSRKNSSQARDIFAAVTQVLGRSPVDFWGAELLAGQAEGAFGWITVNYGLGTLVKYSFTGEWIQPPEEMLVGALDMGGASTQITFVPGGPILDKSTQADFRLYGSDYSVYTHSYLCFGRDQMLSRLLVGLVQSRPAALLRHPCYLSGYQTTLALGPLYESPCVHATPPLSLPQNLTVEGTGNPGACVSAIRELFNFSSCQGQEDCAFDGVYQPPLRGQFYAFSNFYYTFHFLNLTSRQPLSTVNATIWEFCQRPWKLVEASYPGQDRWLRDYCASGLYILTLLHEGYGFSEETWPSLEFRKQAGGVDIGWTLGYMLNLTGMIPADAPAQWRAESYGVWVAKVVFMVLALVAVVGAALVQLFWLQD
How it was run: as §1

IC50 (h-NTPDase2) [nM] | h-NTPDase2 IC50 ± SEM (h-NTPDase2) | IC50 (h-NTPDase3) [nM] | IC50 (h-NTPDase1) [nM] | inhibition at 100 µM (h-NTPDase8) [%] | IC50 (h-NTPDase8) [nM] | inhibition at 100 µM (h-NTPDase1) [%] | inhibition at 100 µM (h-NTPDase2) [%] | inhibition at 100 µM (h-NTPDase3; read-out: h-NTPDase3 % inhibition ± S.D) [%] | Structure (SMILES)
270 ± 80 | sub-micromolar | 6710 ± 40 | > 100000 | 29 ± 4.5 |  |  |  |  | COc1ccc(NC(=O)c2cccc(S(=O)(=O)N3CCOCC3)c2)cc1 [3f, N-(4-methoxyphenyl)-3-(morpholinosulfonyl)benzamide]
 |  |  |  |  | 101000 ± 2340 |  |  |  | Cc1ccc(C(=O)Nc2ccc(S(=O)(=O)O)c3cc(S(=O)(=O)O)cc(S(=O)(=O)O)c23)cc1NC(=O)c1cccc(NC(=O)Nc2cccc(C(=O)Nc3cc(C(=O)Nc4ccc(S(=O)(=O)O)c5cc(S(=O)(=O)O)cc(S(=O)(=O)O)c45)ccc3C)c2)c1 [Suramin, reference compound]
290 ± 70 | sub-micromolar | 3160 ± 120 |  | 36 ± 1.7 |  | 37 ± 1.3 |  |  | COc1ccc(NC(=O)c2cc(S(=O)(=O)NCc3ccccc3)ccc2Cl)cc1 [3j, 5-(N-benzylsulfamoyl)-2-chloro-N-(4-methoxyphenyl)benzamide]
 |  |  |  |  | 280 ± 70 | 3 ± 1.2 | 19 ± 0.9 | 41 ± 1.4 | O=C(O)c1cc(S(=O)(=O)NC2CC2)ccc1Cl [2d, 2-chloro-5-(N-cyclopropylsulfamoyl)benzoic acid]
 |  | 720 ± 110 | 2880 ± 130 | 32 ± 3.5 |  |  | 43 ± 1.4 |  | O=C(c1cc(S(=O)(=O)Nc2ccc(Br)cc2)ccc1Cl)N1CCOCC1 [3i, N-(4-bromophenyl)-4-chloro-3-(morpholine-4-carbonyl)benzenesulfonamide]
130 ± 10 | sub-micromolar | 200 ± 70 |  |  | 2460 ± 90 | 36 ± 2.4 |  |  | O=C(NC1CC1)c1cc(S(=O)(=O)NC2CC2)ccc1Cl [4d, 2-chloro-N-cyclopropyl-5-(N-cyclopropylsulfamoyl)benzamide]
